Results as given in ChEMBL document CHEMBL2150980 (Eur J Med Chem, 2012).

Legend:
[1] = biological target: T1, Alpha-1A adrenergic receptor (Cavia porcellus) (UniProt Q9WU25); test: Inverse agonist activity at alpha1A adrenoceptor in guinea pig thoracic aorta assessed as inhibition of ca2+-induced IRT at 10 nM after 30 mins; type: functional, tissue-based
T1 sequence (whole entry): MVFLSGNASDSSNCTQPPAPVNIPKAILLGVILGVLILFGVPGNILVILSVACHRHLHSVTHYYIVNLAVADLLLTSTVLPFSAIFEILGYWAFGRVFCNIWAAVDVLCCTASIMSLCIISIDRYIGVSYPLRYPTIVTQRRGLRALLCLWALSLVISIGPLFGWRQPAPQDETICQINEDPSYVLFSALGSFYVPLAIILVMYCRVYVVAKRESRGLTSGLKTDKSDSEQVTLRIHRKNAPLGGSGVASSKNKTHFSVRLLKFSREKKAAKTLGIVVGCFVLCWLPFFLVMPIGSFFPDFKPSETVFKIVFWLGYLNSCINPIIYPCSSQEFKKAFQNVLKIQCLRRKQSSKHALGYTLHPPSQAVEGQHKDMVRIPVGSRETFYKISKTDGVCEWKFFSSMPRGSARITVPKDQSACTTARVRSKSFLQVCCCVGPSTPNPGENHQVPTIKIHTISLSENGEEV
Procedure, shortened: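 Tissue in Krebs equilibrated 1 h at 1 g, then given a single (−)-noradrenaline dose. Washed 1 h in Ca2+-free Krebs with 0.1 mM EDTA, with agonist reapplied until no contraction (internal Ca2+ stores depleted). Antagonist 10 nM for 30 min, then Ca2+ 1.8 mM added. Result is % decrease versus IRT without any agent; mean ± SE, 4–7 experiments.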

[2] = biological target: T2, Alpha-1A adrenergic receptor (Homo sapiens, UniProt P35348); test: Displacement of [3H]prazosin from human cloned alpha1A adrenoceptor expressed in CHO cell membranes after 30 mins by liquid scintillation counter
T2 sequence (P35348 whole entry): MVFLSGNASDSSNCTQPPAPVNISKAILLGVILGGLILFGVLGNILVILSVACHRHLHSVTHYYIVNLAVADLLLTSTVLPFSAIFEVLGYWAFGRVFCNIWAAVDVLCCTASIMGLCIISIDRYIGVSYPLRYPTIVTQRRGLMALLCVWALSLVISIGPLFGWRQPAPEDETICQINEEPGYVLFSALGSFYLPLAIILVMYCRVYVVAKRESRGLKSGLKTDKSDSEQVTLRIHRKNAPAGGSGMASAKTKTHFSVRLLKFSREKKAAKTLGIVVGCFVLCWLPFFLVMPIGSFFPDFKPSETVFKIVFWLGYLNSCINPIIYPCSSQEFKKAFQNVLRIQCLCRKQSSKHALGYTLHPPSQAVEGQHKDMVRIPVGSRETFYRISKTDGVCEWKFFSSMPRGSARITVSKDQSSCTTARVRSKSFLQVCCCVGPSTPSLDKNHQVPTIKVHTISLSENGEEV
Procedure, shortened: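 Membranes incubated 30 min at 25 °C with 0.5 nM [3H]-prazosin ± compound (0.3–1000 nM) in 50 mM buffer, pH 7.7, containing pargyline and 0.1% ascorbic acid. Unlabelled prazosin defined nonspecific binding. GF/B filtration, scintillation counting.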

[3] = biological target: T3, Alpha-1D adrenergic receptor (Homo sapiens, UniProt P25100); test: Displacement of [3H]prazosin from human cloned alpha1D adrenoceptor expressed in CHO cell membranes after 30 mins by liquid scintillation counter
T3 sequence (P25100 whole entry): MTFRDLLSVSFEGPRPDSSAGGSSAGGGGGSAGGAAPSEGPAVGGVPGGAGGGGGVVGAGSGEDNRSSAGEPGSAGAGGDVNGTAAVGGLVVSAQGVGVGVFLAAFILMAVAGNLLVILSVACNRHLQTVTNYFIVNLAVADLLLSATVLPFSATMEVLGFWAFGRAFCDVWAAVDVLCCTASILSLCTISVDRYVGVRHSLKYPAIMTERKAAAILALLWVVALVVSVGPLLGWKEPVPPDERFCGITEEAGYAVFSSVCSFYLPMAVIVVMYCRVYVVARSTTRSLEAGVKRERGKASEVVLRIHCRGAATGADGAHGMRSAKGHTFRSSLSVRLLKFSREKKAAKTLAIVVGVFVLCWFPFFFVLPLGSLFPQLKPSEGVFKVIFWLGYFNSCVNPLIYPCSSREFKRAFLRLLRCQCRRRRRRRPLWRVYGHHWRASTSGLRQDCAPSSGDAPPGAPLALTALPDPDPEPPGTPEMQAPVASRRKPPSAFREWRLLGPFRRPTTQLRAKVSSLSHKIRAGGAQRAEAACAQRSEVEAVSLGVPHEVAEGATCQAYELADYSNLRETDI

[4] = biological target: T4, Alpha-1B adrenergic receptor (Homo sapiens, UniProt P35368); test: Displacement of [3H]prazosin from human cloned alpha1B adrenoceptor expressed in CHO cell membranes after 30 mins by liquid scintillation counter
T4 sequence (P35368 whole entry): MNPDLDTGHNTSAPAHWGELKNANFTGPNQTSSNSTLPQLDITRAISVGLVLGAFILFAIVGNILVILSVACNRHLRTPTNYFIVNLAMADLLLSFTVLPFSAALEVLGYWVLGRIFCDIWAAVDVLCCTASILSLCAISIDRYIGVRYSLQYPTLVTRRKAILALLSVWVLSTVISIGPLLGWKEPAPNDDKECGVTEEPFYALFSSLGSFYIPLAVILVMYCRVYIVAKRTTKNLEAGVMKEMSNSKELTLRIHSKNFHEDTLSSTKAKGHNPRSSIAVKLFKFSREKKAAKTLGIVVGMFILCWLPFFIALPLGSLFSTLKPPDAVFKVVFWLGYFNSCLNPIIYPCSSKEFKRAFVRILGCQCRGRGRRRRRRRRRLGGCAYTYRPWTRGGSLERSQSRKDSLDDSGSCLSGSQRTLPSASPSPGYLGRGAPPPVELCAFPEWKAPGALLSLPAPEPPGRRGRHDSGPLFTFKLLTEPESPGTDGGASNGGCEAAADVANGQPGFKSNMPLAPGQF

[5] = biological target: T5, 5-hydroxytryptamine receptor 1A (Rattus norvegicus, UniProt P19327); test: Displacement of [3H]-8-OH-DPAT from 5-HT1A receptor in rat hippocampal membranes after 30 mins by liquid scintillation counting; type: cell membranes, Hippocampus, Membrane
T5 sequence (P19327 whole entry): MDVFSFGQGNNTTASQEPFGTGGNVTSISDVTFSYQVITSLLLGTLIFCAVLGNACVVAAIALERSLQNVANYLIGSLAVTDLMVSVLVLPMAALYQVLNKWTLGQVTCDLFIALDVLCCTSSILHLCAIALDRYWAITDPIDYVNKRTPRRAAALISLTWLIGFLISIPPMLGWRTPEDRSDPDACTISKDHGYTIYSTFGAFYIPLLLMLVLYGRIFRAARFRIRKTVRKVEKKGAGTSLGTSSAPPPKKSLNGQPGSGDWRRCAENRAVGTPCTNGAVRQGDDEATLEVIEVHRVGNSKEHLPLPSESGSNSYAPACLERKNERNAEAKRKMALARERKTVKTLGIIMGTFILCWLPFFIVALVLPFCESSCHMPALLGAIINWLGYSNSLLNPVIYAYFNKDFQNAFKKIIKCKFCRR
Procedure, shortened: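 Crude rat hippocampal membranes in Tris-HCl 50 mM, pH 7.7, with pargyline and 4 mM CaCl2. […] Stopped by GF/B filtration, then scintillation counting. Ki from IC50 via Cheng–Prusoff; ≥3 experiments in triplicate.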

COc1cccc(OC)c1OCCNC[C@H]1COc2cccc(OC)c2O1.Cl
inhibition [1]: 60%
Ki [2]: 0.912 nM
Ki [3]: 0.372 nM
Ki [4]: 2.75 nM
Ki [5]: 0.851 nM

COc1cccc(OC)c1OCCNC[C@H]1COc2cccc(O)c2O1.Cl
inhibition [1]: 100%
Ki [2]: 2.19 nM
Ki [3]: 8.91 nM
Ki [4]: 30.9 nM
Ki [5]: 1 nM

COc1cccc(OC)c1OCCNC[C@H]1COc2cccc(F)c2O1.Cl
inhibition [1]: 100%
Ki [2]: 0.646 nM
Ki [3]: 0.49 nM
Ki [4]: 2.4 nM
Ki [5]: 1.41 nM

COc1cccc(OC)c1OCCNC[C@H]1COc2cccc(Cl)c2O1.Cl
inhibition [1]: 80%
Ki [2]: 0.891 nM
Ki [3]: 0.708 nM
Ki [4]: 2.19 nM
Ki [5]: 1.7 nM

COc1cccc(OC)c1OCCNC[C@H]1COc2c(OC)cccc2O1.Cl
inhibition [1]: 79%
Ki [2]: 24 nM
Ki [3]: 79.4 nM
Ki [4]: 447 nM
Ki [5]: 28.8 nM
